The record followed here is ChEMBL document CHEMBL3603773, “Synthesis of novel triazoles and a tetrazole of escitalopram as cholinesterase inhibitors” (Bioorg Med Chem, 2015).

Bounds are passed on as bounds.

For the first assay, the target named is T1, Cholinesterase (Homo sapiens, UniProt P06276). Nature of the assay: Inhibition of BChE (unknown origin) using butyrylthiocholine chloride as substrate at 0.5 mM preincubated for 30 mins before substrate addition measured after 30 mins by Ellman method relative to control.
T1 sequence (P06276 whole entry): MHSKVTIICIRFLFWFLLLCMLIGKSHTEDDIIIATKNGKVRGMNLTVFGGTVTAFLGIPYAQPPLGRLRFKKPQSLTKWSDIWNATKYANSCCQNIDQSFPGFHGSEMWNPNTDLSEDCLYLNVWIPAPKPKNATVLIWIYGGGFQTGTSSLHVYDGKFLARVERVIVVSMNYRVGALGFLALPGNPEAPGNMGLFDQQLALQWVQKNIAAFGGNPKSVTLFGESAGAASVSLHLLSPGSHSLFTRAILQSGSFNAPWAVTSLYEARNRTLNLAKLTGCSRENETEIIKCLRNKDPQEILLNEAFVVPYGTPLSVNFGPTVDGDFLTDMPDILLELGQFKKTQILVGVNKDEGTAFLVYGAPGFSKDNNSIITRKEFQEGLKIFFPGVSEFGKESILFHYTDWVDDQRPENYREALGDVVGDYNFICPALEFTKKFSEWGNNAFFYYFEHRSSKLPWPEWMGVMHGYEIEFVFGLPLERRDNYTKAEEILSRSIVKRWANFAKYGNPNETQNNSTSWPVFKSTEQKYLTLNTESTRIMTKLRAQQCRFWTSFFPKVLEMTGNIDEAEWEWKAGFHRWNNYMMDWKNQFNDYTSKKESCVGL
For the molecule `CN(C)CCC[C@@]1(c2ccc(F)cc2)OCc2cc(-c3nnc(-c4cccc([N+](=O)[O-])c4)[nH]3)ccc21`, the inhibition amounted to 79.2%.
In the case of `COc1cc(-c2nnc(-c3ccc4c(c3)CO[C@@]4(CCCN(C)C)c3ccc(F)cc3)[nH]2)ccc1O`, the inhibition stood at 88.6%.
Same read-out and setting: the value for `CN(C)CCC[C@@]1(c2ccc(F)cc2)OCc2cc(-c3nnc(-c4ccccc4[N+](=O)[O-])[nH]3)ccc21` was 62.9%; that for `CN(C)CCC[C@@]1(c2ccc(F)cc2)OCc2cc(-c3nnc(-c4ccc(F)cc4)[nH]3)ccc21` was 92.5%.
The same measure, in the same setting: the value for `CN(C)CCC[C@@]1(c2ccc(F)cc2)OCc2cc(-c3nnc(-c4cccc(Cl)c4)[nH]3)ccc21` was 79.9%.
Same read-out and setting: the value for `Cc1cccc(-c2nnc(-c3ccc4c(c3)CO[C@@]4(CCCN(C)C)c3ccc(F)cc3)[nH]2)c1` was 71.5%; that for `CN(C)CCC[C@@]1(c2ccc(F)cc2)OCc2cc(-c3nnc(-c4cccc(N)c4)[nH]3)ccc21` was 73.5%.
As for `Cc1ccccc1-c1nnc(-c2ccc3c(c2)CO[C@@]3(CCCN(C)C)c2ccc(F)cc2)[nH]1`, the inhibition amounted to 85%.
The same measure, in the same setting: the same measure for `CN(C)CCC[C@@]1(c2ccc(F)cc2)OCc2cc(-c3nnc(-c4ccccc4)[nH]3)ccc21`: 81.8%.
Still for that read-out and setting: the same measure for `COc1ccccc1-c1nnc(-c2ccc3c(c2)CO[C@@]3(CCCN(C)C)c2ccc(F)cc2)[nH]1`: -2.13%.
The same measure, in the same setting: the same measure for `CN(C)CCC[C@@]1(c2ccc(F)cc2)OCc2cc(-c3nnc(-c4cccc(I)c4)[nH]3)ccc21`: 75.5%; for `Cc1ccc(-c2nnc(-c3ccc4c(c3)CO[C@@]4(CCCN(C)C)c3ccc(F)cc3)[nH]2)cc1`: 91%; for `CN(C)CCC[C@@]1(c2ccc(F)cc2)OCc2cc(-c3nnc(-c4ccccc4Cl)[nH]3)ccc21`: 79.6%.

The target in another assay is T2, Acetylcholinesterase (Homo sapiens, UniProt P22303). Kind of assay: Inhibition of AChE (unknown origin) using acetylthiocholine iodide as substrate at 0.5 mM preincubated for 30 mins before substrate addition measured after 30 mins by Ellman method relative to control.
T2 sequence (P22303 whole entry): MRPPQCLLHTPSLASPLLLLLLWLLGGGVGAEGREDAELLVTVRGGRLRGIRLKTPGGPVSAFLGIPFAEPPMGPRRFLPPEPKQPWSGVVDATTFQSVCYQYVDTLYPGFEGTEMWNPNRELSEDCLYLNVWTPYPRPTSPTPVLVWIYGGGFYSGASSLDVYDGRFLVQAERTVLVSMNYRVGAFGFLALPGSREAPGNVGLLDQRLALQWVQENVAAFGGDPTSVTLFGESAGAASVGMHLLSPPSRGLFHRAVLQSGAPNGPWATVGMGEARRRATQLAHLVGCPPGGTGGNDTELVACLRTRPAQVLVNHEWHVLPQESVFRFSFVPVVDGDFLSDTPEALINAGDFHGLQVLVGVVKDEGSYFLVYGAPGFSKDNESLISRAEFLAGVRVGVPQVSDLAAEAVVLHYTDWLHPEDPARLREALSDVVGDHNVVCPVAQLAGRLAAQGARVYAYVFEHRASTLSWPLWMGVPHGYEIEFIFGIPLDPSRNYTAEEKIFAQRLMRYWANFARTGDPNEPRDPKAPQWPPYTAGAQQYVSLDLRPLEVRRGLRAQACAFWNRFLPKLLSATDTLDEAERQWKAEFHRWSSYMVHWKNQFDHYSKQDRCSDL
As for `CN(C)CCC[C@@]1(c2ccc(F)cc2)OCc2cc(-c3nnc(-c4cccc([N+](=O)[O-])c4)[nH]3)ccc21`, the inhibition worked out at 81.7%.
On to `COc1cc(-c2nnc(-c3ccc4c(c3)CO[C@@]4(CCCN(C)C)c3ccc(F)cc3)[nH]2)ccc1O`, for which the inhibition was found to be 34.8%.
For the molecule `CN(C)CCC[C@@]1(c2ccc(F)cc2)OCc2cc(-c3nnc(-c4ccccc4[N+](=O)[O-])[nH]3)ccc21`, the inhibition was determined as 5.09%.
As to `CN(C)CCC[C@@]1(c2ccc(F)cc2)OCc2cc(-c3nnc(-c4ccc(F)cc4)[nH]3)ccc21`, the inhibition turned out to be 71.5%.
The same measure, in the same setting: the value for `CN(C)CCC[C@@]1(c2ccc(F)cc2)OCc2cc(-c3nnc(-c4cccc(Cl)c4)[nH]3)ccc21` was 57.4%; that for `Cc1cccc(-c2nnc(-c3ccc4c(c3)CO[C@@]4(CCCN(C)C)c3ccc(F)cc3)[nH]2)c1` was 88.1%.
Turning to `CN(C)CCC[C@@]1(c2ccc(F)cc2)OCc2cc(-c3nnc(-c4cccc(N)c4)[nH]3)ccc21`, the inhibition worked out at 29.9%.
In the case of `Cc1ccccc1-c1nnc(-c2ccc3c(c2)CO[C@@]3(CCCN(C)C)c2ccc(F)cc2)[nH]1`, the inhibition turned out to be 88.6%.
The same measure, in the same setting: the same measure for `CN(C)CCC[C@@]1(c2ccc(F)cc2)OCc2cc(-c3nnc(-c4ccccc4)[nH]3)ccc21`: 30.4%; for `COc1ccccc1-c1nnc(-c2ccc3c(c2)CO[C@@]3(CCCN(C)C)c2ccc(F)cc2)[nH]1`: 80.4%.
On the same count and under the same terms, the value for `CN(C)CCC[C@@]1(c2ccc(F)cc2)OCc2cc(-c3nnc(-c4cccc(I)c4)[nH]3)ccc21` was 25.1%; that for `Cc1ccc(-c2nnc(-c3ccc4c(c3)CO[C@@]4(CCCN(C)C)c3ccc(F)cc3)[nH]2)cc1` was 16%; that for `CN(C)CCC[C@@]1(c2ccc(F)cc2)OCc2cc(-c3nnc(-c4ccccc4Cl)[nH]3)ccc21` was 19.5%.

The next assay deals with Cholinesterases; ACHE & BCHE (Homo sapiens) (UniProt P06276+P22303). Kind of assay: Selectivity ratio of IC50 for AChE (unknown origin) to IC50 for BChE (unknown origin). The procedure, abridged: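 Ratio of IC50 for AChE to IC50 for BChE, both measured by Ellman assay. Each IC50 is the mean of three independent experiments.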
Chain of Cholinesterases; ACHE & BCHE (Homo sapiens) (P06276 whole entry, looked up): as the sequence (P06276 whole entry) above
Chain of Cholinesterases; ACHE & BCHE (Homo sapiens) (P22303 whole entry, looked up): as the sequence (P22303 whole entry) above
On to `CN(C)CCC[C@@]1(c2ccc(F)cc2)OCc2cc(-c3nnc(-c4cccc(O)c4)[nH]3)ccc21`, for which the Ratio IC50 was under 4.22.
On to `CN(C)CCC[C@@]1(c2ccc(F)cc2)OCc2cc(-c3nnc(-c4cccc([N+](=O)[O-])c4)[nH]3)ccc21`, for which the Ratio IC50 amounted to 1.32.
For the molecule `COc1cc(-c2nnc(-c3ccc4c(c3)CO[C@@]4(CCCN(C)C)c3ccc(F)cc3)[nH]2)ccc1O`, the Ratio IC50 is under 20.8.
Still for that read-out and setting: the value for `CN(C)CCC[C@@]1(c2ccc(F)cc2)OCc2cc(-c3nnc(-c4ccc(F)cc4)[nH]3)ccc21` was 49.1; that for `CN(C)CCC[C@@]1(c2ccc(F)cc2)OCc2cc(-c3nnc(-c4cccc(Cl)c4)[nH]3)ccc21` was 15.7; that for `Cc1cccc(-c2nnc(-c3ccc4c(c3)CO[C@@]4(CCCN(C)C)c3ccc(F)cc3)[nH]2)c1` was 1.49.
Same read-out and setting: the same measure for `CN(C)CCC[C@@]1(c2ccc(F)cc2)OCc2cc(-c3nnc(-c4cccc(N)c4)[nH]3)ccc21`: over 2.67; for `Cc1ccccc1-c1nnc(-c2ccc3c(c2)CO[C@@]3(CCCN(C)C)c2ccc(F)cc2)[nH]1`: 0.095.
On the same count and under the same terms, the same measure for `CN(C)CCC[C@@]1(c2ccc(F)cc2)OCc2cc(-c3nnc(-c4ccccc4)[nH]3)ccc21`: over 3.88; for `CN(C)CCC[C@@]1(c2ccc(F)cc2)OCc2cc(-c3nnc(-c4cccc(I)c4)[nH]3)ccc21`: over 2.67.
For `CN(C)CCC[C@@]1(c2ccc(F)cc2)OCc2cc(-c3nnc(-c4ccccc4F)[nH]3)ccc21`, the Ratio IC50 is 41.5.

In the next assay the target is T1, Cholinesterase. Nature of the assay: Inhibition of BChE (unknown origin) using butyrylthiocholine chloride as substrate […] measured after 30 mins by Ellman method.
The molecule `CN(C)CCC[C@@]1(c2ccc(F)cc2)OCc2cc(-c3nnc(-c4cccc(O)c4)[nH]3)ccc21` showed an IC50 of 119 µM.
Still for that read-out and setting: the value for `CN(C)CCC[C@@]1(c2ccc(F)cc2)OCc2cc(-c3nnc(-c4cccc([N+](=O)[O-])c4)[nH]3)ccc21` was 105 µM.
The same measure, in the same setting: the same measure for `COc1cc(-c2nnc(-c3ccc4c(c3)CO[C@@]4(CCCN(C)C)c3ccc(F)cc3)[nH]2)ccc1O`: 24.1 µM.
The same measure, in the same setting: the value for `CN(C)CCC[C@@]1(c2ccc(F)cc2)OCc2cc(-c3nnc(-c4ccccc4[N+](=O)[O-])[nH]3)ccc21` was 297 µM; that for `CN(C)CCC[C@@]1(c2ccc(F)cc2)OCc2cc(-c3nnc(-c4ccc(F)cc4)[nH]3)ccc21` was 5.31 µM.
The molecule `CN(C)CCC[C@@]1(c2ccc(F)cc2)OCc2cc(-c3nnc(-c4cccc(Cl)c4)[nH]3)ccc21` yielded an IC50 of 26.5 µM. Compared with the last molecule, the IC50 is about 5-fold higher.
The molecule `Cc1cccc(-c2nnc(-c3ccc4c(c3)CO[C@@]4(CCCN(C)C)c3ccc(F)cc3)[nH]2)c1` registered an IC50 of 89.2 µM.
On the same count and under the same terms, the value for `CN(C)CCC[C@@]1(c2ccc(F)cc2)OCc2cc(-c3nnc(-c4cccc(N)c4)[nH]3)ccc21` was 188 µM; that for `Cc1ccccc1-c1nnc(-c2ccc3c(c2)CO[C@@]3(CCCN(C)C)c2ccc(F)cc2)[nH]1` was 99.7 µM; that for `CN(C)CCC[C@@]1(c2ccc(F)cc2)OCc2cc(-c3nnc(-c4ccccc4)[nH]3)ccc21` was 129 µM.
Turning to `CN(C)CCC[C@@]1(c2ccc(F)cc2)OCc2cc(-c3nnc(-c4cccc(I)c4)[nH]3)ccc21`, half-maximal inhibition (IC50) was put at 188 µM.
In turn, `Cc1ccc(-c2nnc(-c3ccc4c(c3)CO[C@@]4(CCCN(C)C)c3ccc(F)cc3)[nH]2)cc1` displayed an IC50 of 152 µM.
For the molecule `CN(C)CCC[C@@]1(c2ccc(F)cc2)OCc2cc(-c3nnc(-c4ccccc4F)[nH]3)ccc21`, the IC50 is 4.52 µM. This IC50 is about 34-fold lower than that of the molecule before.
Still for that read-out and setting: the value for `CN(C)CCC[C@@]1(c2ccc(F)cc2)OCc2cc(-c3nnc(-c4ccccc4Cl)[nH]3)ccc21` was 81.4 µM.

The next assay deals with T1, Cholinesterase. Kind of assay: Inhibition of BChE (unknown origin) using butyrylthiocholine chloride as substrate at 0.25 mM preincubated for 30 mins before substrate addition measured after 30 mins by Ellman method relative to control.
Regarding `CN(C)CCC[C@@]1(c2ccc(F)cc2)OCc2cc(-c3nnc(-c4cccc(O)c4)[nH]3)ccc21`, the inhibition stood at 61.7%.
The same measure, in the same setting: the same measure for `CN(C)CCC[C@@]1(c2ccc(F)cc2)OCc2cc(-c3nnc(-c4ccccc4F)[nH]3)ccc21`: 93.6%.

Another assay has as its target T2, Acetylcholinesterase. Kind of assay: Inhibition of AChE (unknown origin) using acetylthiocholine iodide as substrate at 0.25 mM preincubated for 30 mins before substrate addition measured after 30 mins by Ellman method relative to control.
`CN(C)CCC[C@@]1(c2ccc(F)cc2)OCc2cc(-c3nnc(-c4cccc(O)c4)[nH]3)ccc21`: the inhibition turned out to be 39.3%.
Still for that read-out and setting: the value for `CN(C)CCC[C@@]1(c2ccc(F)cc2)OCc2cc(-c3nnc(-c4ccccc4F)[nH]3)ccc21` was 62.1%.

The target of another assay is T2, Acetylcholinesterase. Nature of the assay: Inhibition of AChE (unknown origin) using acetylthiocholine iodide as substrate […] measured after 30 mins by Ellman method.
As for `CN(C)CCC[C@@]1(c2ccc(F)cc2)OCc2cc(-c3nnc(-c4cccc(O)c4)[nH]3)ccc21`, the IC50 is under 500 µM.
On the same count and under the same terms, the same measure for `CN(C)CCC[C@@]1(c2ccc(F)cc2)OCc2cc(-c3nnc(-c4cccc([N+](=O)[O-])c4)[nH]3)ccc21`: 138 µM.
As for `COc1cc(-c2nnc(-c3ccc4c(c3)CO[C@@]4(CCCN(C)C)c3ccc(F)cc3)[nH]2)ccc1O`, the IC50 was under 500 µM.
Same read-out and setting: the same measure for `CN(C)CCC[C@@]1(c2ccc(F)cc2)OCc2cc(-c3nnc(-c4ccc(F)cc4)[nH]3)ccc21`: 261 µM.
Consider `CN(C)CCC[C@@]1(c2ccc(F)cc2)OCc2cc(-c3nnc(-c4cccc(Cl)c4)[nH]3)ccc21`, for which half-maximal inhibition (IC50) was put at 413 µM.
Still for that read-out and setting: the same measure for `Cc1cccc(-c2nnc(-c3ccc4c(c3)CO[C@@]4(CCCN(C)C)c3ccc(F)cc3)[nH]2)c1`: 133 µM; for `CN(C)CCC[C@@]1(c2ccc(F)cc2)OCc2cc(-c3nnc(-c4cccc(N)c4)[nH]3)ccc21`: over 500 µM.
Molecule `Cc1ccccc1-c1nnc(-c2ccc3c(c2)CO[C@@]3(CCCN(C)C)c2ccc(F)cc2)[nH]1` displayed an IC50 of 9.52 µM.
For `CN(C)CCC[C@@]1(c2ccc(F)cc2)OCc2cc(-c3nnc(-c4ccccc4)[nH]3)ccc21`, the IC50 was over 500 µM.
Still for that read-out and setting: the value for `COc1ccccc1-c1nnc(-c2ccc3c(c2)CO[C@@]3(CCCN(C)C)c2ccc(F)cc2)[nH]1` was 161 µM; that for `CN(C)CCC[C@@]1(c2ccc(F)cc2)OCc2cc(-c3nnc(-c4cccc(I)c4)[nH]3)ccc21` was over 500 µM.
On to `CN(C)CCC[C@@]1(c2ccc(F)cc2)OCc2cc(-c3nnc(-c4ccccc4F)[nH]3)ccc21`, for which the midpoint of inhibition, the IC50, lay at 188 µM.
